Bioassay records (PubChem)
NTR1 ag: agonists of human NTR1, primary screen, imaging, U2OS cells, beta-arrestin-GFP, high content | Neurotensin receptor type 1 (Homo sapiens), P30989 | NTR1-U2OS beta-arrestin-GFP spot imaging, agonist mode | activation, % at 20 µM | hit rate 0.17% among 330,000;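 active = activation at or above 40% of the spot to cytoplasm intensity ratio, with at least 20 cells analyzed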
OX1R antag-1: antagonists of human orexin 1 receptor (OX1R); inhibition, % at 6.6 µM; AID 485270, 2010; OX1R-expressing cells, FRET antagonist read-out; hit rate 1.8% among 330,000; in the data active = inhibition mostly above about 38%, no sharp cut-off; inactive = mostly below about 40%
Target sequence (O43613 whole entry, looked up): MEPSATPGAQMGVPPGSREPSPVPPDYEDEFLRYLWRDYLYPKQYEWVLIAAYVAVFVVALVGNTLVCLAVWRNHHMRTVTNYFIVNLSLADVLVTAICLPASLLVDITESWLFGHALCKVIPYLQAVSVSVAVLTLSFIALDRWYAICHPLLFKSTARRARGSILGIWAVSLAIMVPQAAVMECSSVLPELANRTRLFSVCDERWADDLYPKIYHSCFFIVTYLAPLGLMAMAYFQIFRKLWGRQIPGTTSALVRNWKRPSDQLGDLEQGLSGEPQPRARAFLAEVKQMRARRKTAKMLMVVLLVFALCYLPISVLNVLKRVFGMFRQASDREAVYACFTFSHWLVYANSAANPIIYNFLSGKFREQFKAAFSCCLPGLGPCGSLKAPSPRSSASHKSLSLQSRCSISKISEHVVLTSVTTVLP
OX1R antag-2: OX1R (HCRTR1) antagonists, primary screen, fluorescence, CHO/OX1R cells, Fluo-8 calcium, orexin A | Fluo-8 calcium fluorescence | inhibition, % at 5 µM | hit rate 0.43% among 330,000;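 active = inhibition above its plate's threshold, mean inhibition of all tested compounds on the plate plus 3 SD, cut at about 37% in these data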
CHO parental Ca: ATP-evoked calcium signal inhibitors, parental CHO, primary screen, counter-screen for OX1R antagonist project, cell-based, fluorescence, Fluo-8 calcium dye | hit rate 0.63% among 330,000 | parental CHO-K1, ATP-induced calcium, Fluo-8 fluorescence | inhibition, % at 5.6 µM;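 active = inhibition above that plate's mean sample inhibition plus 3 SD, cut at about 26% in these data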
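Test system: untransfected parental CHO cell line. Compound: one dose, 5.6 µM nominal. Detection: intracellular calcium via Fluo-8 no-wash fluorescent dye. Measure: % inhibition. Benchmarks: ATP-challenged DMSO wells low, unchallenged DMSO wells high.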
TAAR1 antagonist: human TAAR1 antagonists, primary screen, Fluo-8 calcium fluorescence, CHO RD-HGA16 cells. inhibition, % at 3 µM. antagonist. Trace amine-associated receptor 1 (Homo sapiens), Q96RJ0. hit rate 1.5% among 360,000;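 active = inhibition above a per-plate cutoff, the mean inhibition of test compounds on that plate plus 3 SD, cut at about 49% in these data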
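Test system: hTAAR1-expressing CHO RD-HGA16 cells, Gα16-coupled; Probe or stimulus: EC80 β-phenethylamine stimulus; Compound dosing: single nominal final test compound concentration of 3 µM; Timing: 140 s kinetic read after compound, 140 s after agonist; Signal: Fluo-8 calcium-sensitive fluorescence; Measure: % inhibition of agonist calcium response; Controls: DMSO and EC80 PEA controls.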
TAAR1 agonist: human TAAR1 agonists, primary screen, Fluo-8 calcium fluorescence, CHO RD-HGA16 cells | Trace amine-associated receptor 1 (Homo sapiens), Q96RJ0 | vehicle wells 0%, saturating PEA agonist 100% | activation, % at 3 µM | hit rate 0.99% among 360,000 | AID 624467, 2012;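 active = activation above the mean activation of all test compounds in the run plus 3 SD, cut at about 38% in these data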
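Assay system – CHO-derived RD-HGA16 cells with stable Gα16 and human TAAR1 · Compound dosing – one-point dosing at 3 µM (nominal) · Incubation – 17-24 h seeding, 75 min 37 °C dye, 30 min RT · Measured by – kinetic Fluo-8 calcium fluorescence · Control set – DMSO vehicle as 0%, PEA at EC100 as 100% · Repeats – single well for each compound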
A number is an active result; i = inactive; nt = no result given. In the library only some 4% were active in any assay of this set; here they are far more common.

SMILES | NTR1 ag | OX1R antag-1 | OX1R antag-2 | CHO parental Ca | TAAR1 antagonist | TAAR1 agonist
CCOC(=O)c1c(CN2CCN(C)CC2)oc2ccc(O)cc12 | i | i | i | i | i | i
Nc1ccn([C@@H]2O[C@H](C(=O)N[C@H](Cc3ccccc3)C(=O)N3CCSC3)[C@@H](O)[C@H]2O)c(=O)n1 | nt | nt | nt | nt | i | i
Cc1ccc(NC(=O)[C@@H]2CCCN2S(=O)(=O)c2ccc(Cl)cc2)cc1 | i | 48 | i | i | i | i
CC[N+](CC)(CC)CCCCOc1ccc2c(c1)C(=O)c1cc(OCCCC[N+](CC)(CC)CC)ccc1-2 | i | 57 | i | i | i | i
CCN(CC)S(=O)(=O)c1cc(NC(=O)C2CCN(c3ncnc4sc(C)c(C)c34)CC2)ccc1Cl | i | i | i | i | 65 | i
O=C(CSc1nnc2ccc(-c3ccncc3)nn12)Nc1ccc(F)cc1 | i | 61 | i | i | i | i
Cc1cc(C(=O)Nc2ccc3c(c2)CCC3)ccc1[N+](=O)[O-] | i | 45 | i | i | i | i
O=C1NC(Cc2ccccc2)c2nc3ccc(Cl)cc3c(=O)n2-c2cc3ccccc3cc21 (stereo not given) | nt | nt | nt | nt | i | i
NC1=Nc2cccc3cccc1c23 | i | 71 | i | i | i | i
CC(NC(=O)COC(=O)c1cc([N+](=O)[O-])ccc1N1CCOCC1)c1ccc(F)cc1 (stereo not given) | i | 39 | i | i | i | i
CN1CCN(c2ccc([N+](=O)[O-])cc2S(=O)(=O)N2CCOCC2)CC1 | i | 94 | i | i | i | i
CCC(C)NC(=O)COC(=O)c1cc([N+](=O)[O-])ccc1Sc1nc(C)cs1 (stereo not given) | i | 54 | i | i | i | i
O=C(Nc1ccc(-c2nc3ccc(NC(=O)c4cccs4)cc3[nH]2)cc1)c1cccs1 | i | i | i | i | 61 | i
O=[N+]([O-])c1ccc2c(c1)CCCO[C@]21O[C@H](CCO)C[C@H](O)[C@H]1O | nt | nt | nt | nt | i | i
CC(OC(=O)c1cc(Br)ccc1O)C(=O)Nc1ccc(S(=O)(=O)N2CCCC2)cc1 (stereo not given) | i | i | i | i | 52 | i
O=C1c2ccccc2C(=O)N1CCCc1nc2ccccc2c(=O)n1CCCn1ccnc1 | i | i | i | i | i | i
C=CCNC(=O)C1CC2Cn3c(nc4cc(C)c(C)cc43)C2N1C (stereo not given) | i | i | i | i | i | i
CC(C)Cc1ccc(C(C)/C=C2/CCC(CN3CCCCC3)C2=O)cc1 (stereo not given) | nt | nt | nt | nt | i | i
COc1ccc(-c2ccc3nnc(SCC(=O)N4CCCC4)n3n2)cc1 | i | 55 | i | i | i | i
COCCN(CCOC)c1nc(-c2ccc(Cl)cc2)nc2ccccc12 | i | i | i | i | i | i
CC(=O)c1c[nH]c(C(=O)NCC2CCCO2)c1 (stereo not given) | i | i | i | i | i | i
CCCC(=O)Nc1ccc(Cl)c(NC(=S)NC(=O)C(C)C)c1 | i | i | i | i | i | i
Cc1cccn2c(=O)c3cc(C(=O)NCCN4CCOCC4)c(=N)n(Cc4ccc(F)cc4)c3nc12 | i | 40 | i | i | i | i
Cc1ccc2c(c1)nnn2C1CCN(S(=O)(=O)c2ccc(C(=O)N3C(C)CCCC3C)cc2)CC1 (stereo not given) | i | i | 59 | 56 | i | i
C[n+]1c(-c2ccccc2)sc([S-])c1-c1ccccc1 | i | i | i | 40 | i | i
SMILES | NTR1 ag | OX1R antag-1 | OX1R antag-2 | CHO parental Ca | TAAR1 antagonist | TAAR1 agonist
CCN(CC)S(=O)(=O)c1ccc(N=NC2=C(O)CCCC2=O)cc1 | i | 55 | i | i | i | i
COc1cc(C(=O)N=c2sccn2C)c([N+](=O)[O-])cc1OC | i | nt | nt | nt | i | i
O=C(/C=C/c1ccc(Cl)c(C(F)(F)F)c1)N1CCN(c2ccccn2)CC1 | i | i | i | i | i | i
Cc1ccc(-c2nc3cc(N)ccc3o2)c(C)c1 | i | i | i | i | i | i
COc1ccccc1-c1nnc2sc(COc3ccccc3)nn12 | i | i | i | i | i | i
Cc1cc(C)cc(NC(=O)CCNS(=O)(=O)c2cc(Br)cnc2N)c1 | i | 65 | i | i | i | i
O=C(Nc1ccc(Cl)cc1)C1CCCCN1S(=O)(=O)c1ccccc1 (stereo not given) | i | 28 | i | i | i | i
